Laboratory results: ChEMBL document CHEMBL5303300, “EUbOPEN Chemogenomics Library - Multiplex” (2023)
Where “and” joins values, the source holds several entries; their conditions need not be identical. Identical values can stand only once.

Key:
[1] = tested on: Fibroblast; test: Multiplex assay against human fibroblast; type: toxicity, cell-based; settings: number of replicates 2
Method in brief: (§1)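 Tubulin, mitochondrial-mass and membrane-permeability phenotypes are per cents of healthy-nucleus cells. Cells were gated by CellPathfinder machine learning into Hoechst high-intensity objects or normal cells, normal cells into healthy, pyknosed or fragmented nuclei, and pyknosed cells into mitotic or apoptotic. Before that, live cells stained at seeding with Hoechst33342, BioTracker Green Microtubule Cytoskeleton Dye, MitoTracker Red and Annexin V Alexa Fluor 680 were imaged on a CQ1 microscope at 37°C and 5% CO2 after compound addition.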

[2] = tested on: U2OS; test: Multiplex assay against U2OS; type: toxicity, cell-based; settings: human, number of replicates 2; method in brief: as §1
[3] = 24 h, 1 µM, compound concentration 1 uM
[4] = 24 h, 10 µM, compound concentration 10 uM
[5] = 48 h, 1 µM, compound concentration 1 uM
[6] = 48 h, 10 µM, compound concentration 10 uM
[7] = 12 h, 1 µM, compound concentration 1 uM
[8] = 12 h, 10 µM, compound concentration 10 uM

With CCC(=O)O[C@@H](OP(=O)(CCCCc1ccccc1)CC(=O)N1C[C@H](C2CCCCC2)C[C@H]1C(=O)[O-])C(C)C.[Na+] (stereo partly specified) the “Population Hoechst High Intensity Objects (%)” value [1, 3] was 0%, the “Population Membrane Permeable-Phenotype (%)” value [1, 3] was 3% and 6% and the “Population Mitochondria Different-Phenotype (%)” value [1, 3] was 0% and 2%. For the same molecule, the “Population Mitotic Cells (%)” value [1, 3] was 50% and 54%, the “Population Normal (%)” value [1, 3] was 100% and the “Population Pyknosed Nuclei (%)” value [1, 3] was 20%. For the same molecule, the “Population Tubulin-Different-Phenotype (%)” value [1, 3] was 9% and 10%, the “Total Cell Count” value [1, 3] was 178 and 215 and the “Population Apoptotic (%)” value [1, 4] was 41% and 50%. For the same molecule, the “Population Fragmented Nuclei (%)” value [1, 4] was 8% and 14%, the “Population Healthy Nuclei (%)” value [1, 4] was 76% and 74% and the “Population Hoechst High Intensity Objects (%)” value [1, 4] was 0%. The “Population Membrane Permeable-Phenotype (%)” value [1, 4] was 5% and 1%, the “Population Mitochondria Different-Phenotype (%)” value [1, 4] was 0% and the “Population Mitotic Cells (%)” value [1, 4] was 58% and 50%. The “Population Normal (%)” value [1, 4] was 99% and 100%, the “Population Pyknosed Nuclei (%)” value [1, 4] was 15% and 11% and the “Population Tubulin-Different-Phenotype (%)” value [1, 4] was 11% and 3%. For the same molecule, the “Total Cell Count” value [1, 4] was 223 and 221, the “Population Apoptotic (%)” value [1, 5] was 68% and 61% and the “Population Fragmented Nuclei (%)” value [1, 5] was 11% and 15%. For the same molecule, the “Population Healthy Nuclei (%)” value [1, 5] was 67% and 68%, the “Population Hoechst High Intensity Objects (%)” value [1, 5] was 0% and the “Population Membrane Permeable-Phenotype (%)” value [1, 5] was 5% and 11%. For the same molecule, the “Population Mitochondria Different-Phenotype (%)” value [1, 5] was 0% and 1%, the “Population Mitotic Cells (%)” value [1, 5] was 31% and 38% and the “Population Normal (%)” value [1, 5] was 100%. For the same molecule, the “Population Pyknosed Nuclei (%)” value [1, 5] was 20% and 16%, the “Population Tubulin-Different-Phenotype (%)” value [1, 5] was 8% and the “Total Cell Count” value [1, 5] was 183 and 213. The “Population Apoptotic (%)” value [1, 6] was 45% and 48%, the “Population Fragmented Nuclei (%)” value [1, 6] was 9% and 16% and the “Population Healthy Nuclei (%)” value [1, 6] was 75% and 72%. The “Population Hoechst High Intensity Objects (%)” value [1, 6] was 0%, the “Population Membrane Permeable-Phenotype (%)” value [1, 6] was 4% and 1% and the “Population Mitochondria Different-Phenotype (%)” value [1, 6] was 0%. For the same molecule, the “Population Mitotic Cells (%)” value [1, 6] was 54% and 52%, the “Population Normal (%)” value [1, 6] was 99% and 100% and the “Population Pyknosed Nuclei (%)” value [1, 6] was 14% and 10%. For the same molecule, the “Population Tubulin-Different-Phenotype (%)” value [1, 6] was 6% and 1%, the “Total Cell Count” value [1, 6] was 222 and 228 and the “Population Apoptotic (%)” value [2, 7] was 33% and 87%. For the same molecule, the “Population Healthy Nuclei (%)” value [2, 7] was 60% and 83%, the “Population Hoechst High Intensity Objects (%)” value [2, 7] was 0% and the “Population Membrane Permeable-Phenotype (%)” value [2, 7] was 0% and 1%. The “Population Mitochondria Different-Phenotype (%)” value [2, 7] was 0%, the “Population Normal (%)” value [2, 7] was 100% and the “Population Pyknosed Nuclei (%)” value [2, 7] was 6% and 12%. For the same molecule, the “Population Tubulin-Different-Phenotype (%)” value [2, 7] was 80% and 82%, the “Population Apoptotic (%)” value [2, 8] was 100% and 40% and the “Population Healthy Nuclei (%)” value [2, 8] was 53% and 87%. The “Population Hoechst High Intensity Objects (%)” value [2, 8] was 0%, the “Population Membrane Permeable-Phenotype (%)” value [2, 8] was 7% and 0% and the “Population Mitochondria Different-Phenotype (%)” value [2, 8] was 7% and 0%. For the same molecule, the “Population Normal (%)” value [2, 8] was 100%, the “Population Pyknosed Nuclei (%)” value [2, 8] was 7% and the “Population Tubulin-Different-Phenotype (%)” value [2, 8] was 78% and 80%. The “Population Apoptotic (%)” value [2, 3] was 40% and 80%, the “Population Healthy Nuclei (%)” value [2, 3] was 61% and 87% and the “Population Hoechst High Intensity Objects (%)” value [2, 3] was 0%. The “Population Membrane Permeable-Phenotype (%)” value [2, 3] was 0%, the “Population Mitochondria Different-Phenotype (%)” value [2, 3] was 0% and the “Population Normal (%)” value [2, 3] was 100% and 99%. For the same molecule, the “Population Pyknosed Nuclei (%)” value [2, 3] was 8%, the “Population Tubulin-Different-Phenotype (%)” value [2, 3] was 80% and 86% and the “Population Apoptotic (%)” value [2, 4] was 80% and 41%. For the same molecule, the “Population Fragmented Nuclei (%)” value [2, 4] was 4%, the “Population Healthy Nuclei (%)” value [2, 4] was 71% and 87% and the “Population Hoechst High Intensity Objects (%)” value [2, 4] was 0%. The “Population Membrane Permeable-Phenotype (%)” value [2, 4] was 6% and 1%, the “Population Mitochondria Different-Phenotype (%)” value [2, 4] was 0% and the “Population Mitotic Cells (%)” value [2, 4] was 20% and 58%. For the same molecule, the “Population Normal (%)” value [2, 4] was 100% and 99%, the “Population Pyknosed Nuclei (%)” value [2, 4] was 23% and 8% and the “Population Tubulin-Different-Phenotype (%)” value [2, 4] was 80% and 83%. The “Population Apoptotic (%)” value [2, 5] was 50% and 84%, the “Population Healthy Nuclei (%)” value [2, 5] was 72% and 90% and the “Population Hoechst High Intensity Objects (%)” value [2, 5] was 0%. The “Population Membrane Permeable-Phenotype (%)” value [2, 5] was 0% and 1%, the “Population Mitochondria Different-Phenotype (%)” value [2, 5] was 0% and the “Population Normal (%)” value [2, 5] was 100% and 99%. The “Population Pyknosed Nuclei (%)” value [2, 5] was 10% and 6%, the “Population Tubulin-Different-Phenotype (%)” value [2, 5] was 87% and 85% and the “Population Apoptotic (%)” value [2, 6] was 75% and 46%. For the same molecule, the “Population Healthy Nuclei (%)” value [2, 6] was 64% and 92%, the “Population Hoechst High Intensity Objects (%)” value [2, 6] was 0% and the “Population Membrane Permeable-Phenotype (%)” value [2, 6] was 4% and 0%. The “Population Mitochondria Different-Phenotype (%)” value [2, 6] was 0%, the “Population Mitotic Cells (%)” value [2, 6] was 25% and 53% and the “Population Normal (%)” value [2, 6] was 100%. The “Population Tubulin-Different-Phenotype (%)” value [2, 6] was 70% and 85%.
